The source made the active and inactive calls.
Experiments:
Chorioallantoic membrane [1] = assay: Antiangiogenic activity in Leghorn chicken embryo chorioallantoic membrane assessed as disruption of smaller blood vessels at 5 nmol after 6 hrs by light microscopic analysis; type: functional, tissue-based; details: Gallus gallus
How it was run: (§1)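 Fertilized chicken eggs, CAM assay. Compound was applied topically into a small silicon foil ring placed on the CAM. The membrane and its extraembryonal blood vessels were monitored over 24 h, with observations at 6 h and 24 h post application.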

Chorioallantoic membrane [2] = assay: Antiangiogenic activity in Leghorn chicken embryo chorioallantoic membrane assessed as induction of hemorrhages at 5 nmol after 6 hrs by light microscopic analysis; type: functional, tissue-based; details: Gallus gallus; how it was run: as §1
Chorioallantoic membrane [3] = assay: Antiangiogenic activity in Leghorn chicken embryo chorioallantoic membrane assessed as induction of hemorrhages at 5 nmol after 24 hrs by light microscopic analysis; type: functional, tissue-based; details: Gallus gallus; how it was run: as §1
Chorioallantoic membrane [4] = assay: Antiangiogenic activity in Leghorn chicken embryo chorioallantoic membrane assessed as reduction in diameter of main blood vessel at 5 nmol after 24 hrs by light microscopic analysis; type: functional, tissue-based; details: Gallus gallus; how it was run: as §1
Chorioallantoic membrane [5] = assay: Antiangiogenic activity in Leghorn chicken embryo chorioallantoic membrane assessed as reduction in blood vessel area at 5 nmol after 6 hrs by light microscopic analysis relative to control; type: functional, tissue-based; set-up: scale not given: the % may be the effect or the level left; details: Gallus gallus
How it was run: (§2)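 The CAM assay was run with topical application into a silicon foil ring atop the CAM of fertilized chicken eggs. Area covered by blood vessels was quantified by fractal analysis relative to control.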

Chorioallantoic membrane [6] = assay: Antiangiogenic activity in Leghorn chicken embryo chorioallantoic membrane assessed as effect on blood vessel length at 5 nmol after 6 hrs by light microscopic analysis; type: functional, tissue-based; details: Gallus gallus; how it was run: as §1
A2780cis = assay: Antitumor activity against human A2780cis xenografted in nude mouse at 60 mg/kg, ip administered on day 0, 4, 11 and 16; type: functional, organism-based
Chorioallantoic membrane [7] = assay: Antiangiogenic activity in Leghorn chicken embryo chorioallantoic membrane assessed as disruption of smaller blood vessels at 5 nmol after 24 hrs by light microscopic analysis; type: functional, tissue-based; details: Gallus gallus; how it was run: as §1
A2780 [8] = assay: Antivascular activity against human A2780 cells xenografted in nude mouse assessed as induction of hemorrhages at tumor core at 100 mg/kg administered on every other day and measured after 24 hrs by H and E staining based histopathological analysis; type: functional, organism-based
A2780 [9] = assay: Antivascular activity against human A2780 cells xenografted in nude mouse assessed as induction of necrosis at tumor core at 100 mg/kg […] and measured after 24 hrs by H and E staining based histopathological analysis; type: functional, organism-based
How it was run: (§3)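 Mice bore A2780 tumor xenografts. Compound was formulated in tween80/ethanol (1:1) and injected as single doses. Tumors were inspected for discoloration as a sign of vascular disruption, and treated tumors were examined histologically for hemorrhage and necrosis.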

A2780 [10] = assay: Antivascular activity against human A2780 cells xenografted in nude mouse assessed as tumor discoloration at 200 mg/kg administered on every other day and measured after 24 hrs; type: functional, organism-based; details: in the assay text read “administered as single dose” for “administered on every other day”; how it was run: as §3
Chorioallantoic membrane [11] = assay: Antiangiogenic activity in Leghorn chicken embryo chorioallantoic membrane assessed as disruption of smaller blood vessels at 10 nmol after 6 hrs by light microscopic analysis; type: functional, tissue-based; details: Gallus gallus; how it was run: as §1
Chorioallantoic membrane [12] = assay: Antiangiogenic activity in Leghorn chicken embryo chorioallantoic membrane assessed as induction of hemorrhages at 10 nmol after 6 hrs by light microscopic analysis; type: functional, tissue-based; details: Gallus gallus; how it was run: as §1
Chorioallantoic membrane [13] = assay: Antiangiogenic activity in Leghorn chicken embryo chorioallantoic membrane assessed as induction of hemorrhages at 10 nmol after 24 hrs by light microscopic analysis; type: functional, tissue-based; details: Gallus gallus; how it was run: as §1
Chorioallantoic membrane [14] = assay: Antiangiogenic activity in Leghorn chicken embryo chorioallantoic membrane assessed as disruption of smaller blood vessels at 10 nmol after 24 hrs by light microscopic analysis; type: functional, tissue-based; details: Gallus gallus; how it was run: as §1
Chorioallantoic membrane [15] = assay: Antiangiogenic activity in Leghorn chicken embryo chorioallantoic membrane assessed as reduction in diameter of main blood vessel at 10 nmol after 24 hrs by light microscopic analysis; type: functional, tissue-based; details: Gallus gallus; how it was run: as §1
Chorioallantoic membrane [16] = assay: Antiangiogenic activity in Leghorn chicken embryo chorioallantoic membrane assessed as reduction in blood vessel area at 10 nmol after 6 hrs by light microscopic analysis relative to control; type: functional, tissue-based; set-up: scale not given: the % may be the effect or the level left; details: Gallus gallus; how it was run: as §2
Chorioallantoic membrane [17] = assay: Antiangiogenic activity in Leghorn chicken embryo chorioallantoic membrane assessed as effect on blood vessel length at 10 nmol after 6 hrs by light microscopic analysis; type: functional, tissue-based; details: Gallus gallus; how it was run: as §1

Measured: Activity

N#CC1=C(N)Oc2c(ccc3ccccc23)C1c1cc(F)cc(F)c1 (stereo not drawn)
inactive: Chorioallantoic membrane [3] | Chorioallantoic membrane [7]
active: Chorioallantoic membrane [1] | Chorioallantoic membrane [2] | Chorioallantoic membrane [4] | Chorioallantoic membrane [6] | A2780cis | A2780 [8] | A2780 [9]
59%: Chorioallantoic membrane [5]

N#CC1=C(N)Oc2c(ccc3ccccc23)C1c1cccc([N+](=O)[O-])c1 (stereo not drawn)
32%: Chorioallantoic membrane [16]
inactive: A2780 [10] | Chorioallantoic membrane [13] | Chorioallantoic membrane [14]
active: Chorioallantoic membrane [11] | Chorioallantoic membrane [12] | Chorioallantoic membrane [15] | Chorioallantoic membrane [17]
